From ChEMBL document CHEMBL1212889, “Novel antifungal agents: triazolopyridines as inhibitors of beta-1,6-glucan synthesis” (Bioorg Med Chem, 2010)
Converted amounts (≈) assume the structure as drawn.

Legend:
[1] = test system: Saccharomyces cerevisiae; assay: Antimicrobial activity against Saccharomyces cerevisiae AY14 by microdilution assay; assay type: functional
How it was run: (§1)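 CLSI broth microdilution, modified to incubate at 30 °C. MIC-0 is the lowest drug concentration giving an optically clear well. Table footnote: the endpoint was the lowest concentration producing a prominent reduction in turbidity. Drug range 0.004 to 128 µg/mL.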

[2] = Solubility of the compound at pH 6.8; assay type: physicochemical; conditions: buffer
How it was run: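 Water solubility measured at pH 6.8.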

[3] = test system: Nakaseomyces glabratus; assay: Antimicrobial activity against Candida glabrata IFO 0622 by microdilution assay; assay type: functional; how it was run: as §1
[4] = test system: Candida tropicalis; assay: Antimicrobial activity against Candida tropicalis TIMM 0313 by microdilution assay; assay type: functional; how it was run: as §1
[5] = test system: Candida albicans; assay: Antimicrobial activity against Candida albicans ATCC 24433 by microdilution assay; assay type: functional; how it was run: as §1
[6] = Octanol-phosphate buffered saline partition coefficient, log D of the compound at pH 6.8; assay type: physicochemical
How it was run: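 Shake partition between 1-octanol and phosphate-buffered saline at pH 6.8. Layers were separated by centrifugation at 3000 rpm for 10 min, and each layer was assayed by LC/MS on a C18 column with an ammonium acetate (pH 4.5)/acetic acid–acetonitrile gradient. Log D was computed from the partition coefficient.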

[7] = test system: Pichia kudriavzevii; assay: Antimicrobial activity against Candida krusei TIMM 0269 by microdilution assay; assay type: functional; how it was run: as §1
[8] = test system: Liver microsomes; assay: Metabolic stability in human liver microsomes; assay type: ADME, Microsome
How it was run: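 Compound at 1 µM final with human liver microsomes (0.5 mg/mL protein) in sodium phosphate buffer pH 7.4, preincubated 20 min at 37 °C. NADPH started the reaction, and MeOH stopped it after 30 min. Samples were centrifuged at 4 °C, and parent loss was measured by LC/MS/MS.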

[9] = test system: Pichia kudriavzevii; assay: Antimicrobial activity against Candida krusei ATCC 44507 using alamar blue stain by microdilution assay; assay type: functional
How it was run: (§2)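 Modified CLSI microdilution in RPMI 1640 with 0.165 M MOPS, plus alamar blue redox indicator. Inoculum was 1 × 10³ to 1 × 10⁴ cells/mL and incubation ran 18–72 h, both set per strain by growth speed, at 30 °C. OD570 was read and MIC-2 taken as the lowest concentration giving 50% absorbance reduction versus the drug-free control.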

[10] = test system: Candida tropicalis; assay: Antimicrobial activity against Candida tropicalis IAM 4965 using alamar blue stain by microdilution assay; assay type: functional; how it was run: as §2
[11] = test system: Nakaseomyces glabratus; assay: Antimicrobial activity against Candida glabrata ATCC 48435 using alamar blue stain by microdilution assay; assay type: functional; how it was run: as §2
[12] = test system: Candida albicans; assay: Antimicrobial activity against Candida albicans ATCC 24433 using alamar blue stain by microdilution assay; assay type: functional; how it was run: as §2
[13] = test system: Saccharomyces cerevisiae; assay: Antimicrobial activity against Saccharomyces cerevisiae AY14 using alamar blue stain by microdilution assay; assay type: functional; how it was run: as §2

SMILES: Cc1c(-c2ccccc2)c(N2CC[C@H](N(C)C)C2)n2c(nc3ccccc32)c1C#N
- MIC [1]: ≤ 0.125 mg/L
- solubility [2]: 0.0053 mg/mL (≈ 13.4 µM)
- MIC [3]: ≤ 0.125 mg/L
- MIC [4]: 0.5 mg/L (≈ 1.26 µM)
- MIC [5]: > 128 mg/L
- logD [6]: 3.1
- MIC [7]: ≤ 0.125 mg/L
- Stability [8]: 29%

SMILES: CCCCc1c(C)c(C#N)c2nc3ccccc3n2c1N1CC[C@H](N(C)C)C1
- MIC [1]: 0.25 mg/L (≈ 0.666 µM)
- solubility [2]: 0.026 mg/mL (≈ 69.2 µM)
- MIC [3]: ≤ 0.125 mg/L
- MIC [4]: 0.5 mg/L (≈ 1.33 µM)
- MIC [5]: > 128 mg/L
- logD [6]: 3.2
- MIC [7]: 0.5 mg/L (≈ 1.33 µM)
- Stability [8]: 57%

SMILES: CCCCc1c(C)c(C#N)c2nc(C(C)(C)C)nn2c1N1CC[C@H](N(C)C)C1
- MIC [1]: 64 mg/L (≈ 167 µM)
- solubility [2]: 0.146 mg/mL (≈ 382 µM)
- MIC [3]: 32 mg/L (≈ 83.6 µM)
- MIC [4]: > 128 mg/L
- MIC [5]: > 128 mg/L
- logD [6]: 3.2
- MIC [7]: > 128 mg/L
- Stability [8]: 11%

SMILES: Cc1c(-c2ccccc2)c(N2CC[C@H](N(C)C)C2)n2nc(C(C)(C)C)nc2c1C#N
- MIC [1]: ≤ 0.125 mg/L
- MIC [9]: > 4 mg/L
- solubility [2]: 0.016 mg/mL (≈ 39.7 µM)
- MIC [3]: ≤ 0.125 mg/L
- MIC [4]: 2 mg/L (≈ 4.97 µM)
- MIC [5]: > 128 mg/L
- MIC [10]: 0.25 mg/L (≈ 0.621 µM)
- MIC [11]: 0.063 mg/L (≈ 0.157 µM)
- logD [6]: 3.1
- MIC [7]: 16 mg/L (≈ 39.7 µM)
- MIC [12]: > 4 mg/L
- MIC [13]: 0.063 mg/L (≈ 0.157 µM)
- Stability [8]: 9%

SMILES: Cc1nc2c(C#N)c(C)c(-c3ccccc3)c(N3CC[C@H](N(C)C)C3)n2n1
- MIC [1]: 8 mg/L (≈ 22.2 µM)
- solubility [2]: 0.376 mg/mL (≈ 1040 µM)
- MIC [3]: 2 mg/L (≈ 5.55 µM)
- MIC [4]: > 128 mg/L
- MIC [5]: > 128 mg/L
- logD [6]: 1.7
- MIC [7]: > 128 mg/L
- Stability [8]: 84%

SMILES: CCCCc1nc2c(C#N)c(C)c(-c3ccccc3)c(N3CC[C@H](N(C)C)C3)n2n1
- MIC [1]: 2 mg/L (≈ 4.97 µM)
- solubility [2]: 0.033 mg/mL (≈ 82 µM)
- MIC [3]: 1 mg/L (≈ 2.48 µM)
- MIC [4]: > 64 mg/L
- MIC [5]: > 128 mg/L
- logD [6]: 3.2
- MIC [7]: > 64 mg/L
- Stability [8]: 5%

SMILES: Cc1c(-c2ccccc2)c(N2CC[C@H](N(C)C)C2)n2nc(-c3ccccc3)nc2c1C#N
- MIC [1]: > 128 mg/L
- MIC [3]: > 128 mg/L
- MIC [4]: > 128 mg/L
- MIC [5]: > 128 mg/L
- MIC [7]: > 128 mg/L

SMILES: CCN(CC)CCNc1c(-c2ccccc2)c(C)c(C#N)c2nc(C(C)(C)C)nn12
- MIC [1]: 0.5 mg/L (≈ 1.24 µM)
- solubility [2]: 0.002 mg/mL (≈ 4.94 µM)
- MIC [3]: 0.5 mg/L (≈ 1.24 µM)
- MIC [4]: > 128 mg/L
- MIC [5]: > 128 mg/L
- logD [6]: 3.3
- MIC [7]: > 128 mg/L
- Stability [8]: 10%

SMILES: Cc1c(-c2ccccc2)c(N2CC[C@H](N(C)C)C2)n2nc(C3CC3)nc2c1C#N
- MIC [9]: > 4 mg/L
- solubility [2]: 0.057 mg/mL (≈ 147 µM)
- MIC [10]: 1 mg/L (≈ 2.59 µM)
- MIC [11]: 0.063 mg/L (≈ 0.163 µM)
- logD [6]: 2.4
- MIC [12]: > 4 mg/L
- MIC [13]: 0.032 mg/L (≈ 0.0828 µM)
- Stability [8]: 48%

SMILES: CCc1nc2c(C#N)c(C)c(-c3ccccc3)c(N3CC[C@H](N(C)C)C3)n2n1
- MIC [9]: > 4 mg/L
- solubility [2]: 0.228 mg/mL (≈ 609 µM)
- MIC [10]: 1 mg/L (≈ 2.67 µM)
- MIC [11]: 0.125 mg/L (≈ 0.334 µM)
- logD [6]: 2.1
- MIC [12]: > 4 mg/L
- MIC [13]: 0.063 mg/L (≈ 0.168 µM)
- Stability [8]: 54%

SMILES: Cc1c(-c2ccccc2)c(N2CC[C@H](N(C)C)C2)n2nc(C(C)(C)COCc3ccccc3)nc2c1C#N
- MIC [9]: > 4 mg/L
- solubility [2]: < 0.003 mg/mL
- MIC [10]: 0.125 mg/L (≈ 0.246 µM)
- MIC [11]: 0.125 mg/L (≈ 0.246 µM)
- logD [6]: 3.8
- MIC [12]: > 4 mg/L
- MIC [13]: 0.063 mg/L (≈ 0.124 µM)
- Stability [8]: 9%

SMILES: Cc1c(-c2ccccc2)c(N2CC[C@H](N(C)C)C2)n2nc(C(C)(C)CO)nc2c1C#N
- MIC [9]: > 4 mg/L
- solubility [2]: 0.14 mg/mL (≈ 334 µM)
- MIC [10]: 0.25 mg/L (≈ 0.597 µM)
- MIC [11]: 0.25 mg/L (≈ 0.597 µM)
- logD [6]: 1.8
- MIC [12]: > 4 mg/L
- MIC [13]: 0.125 mg/L (≈ 0.299 µM)
- Stability [8]: 64%

SMILES: Cc1c(-c2ccccc2)c(N2CC[C@H](N(C)C)C2)n2cc(C(C)(C)C)nc2c1C#N
- MIC [9]: 4 mg/L (≈ 9.96 µM)
- solubility [2]: 0.027 mg/mL (≈ 67.2 µM)
- MIC [10]: 4 mg/L (≈ 9.96 µM)
- MIC [11]: 0.25 mg/L (≈ 0.623 µM)
- logD [6]: 3
- MIC [12]: 4 mg/L (≈ 9.96 µM)
- MIC [13]: 0.125 mg/L (≈ 0.311 µM)
- Stability [8]: 16%

SMILES: Cc1cn2c(N3CC[C@H](N(C)C)C3)c(-c3ccccc3)c(C)c(C#N)c2n1
- MIC [9]: > 4 mg/L
- solubility [2]: 0.356 mg/mL (≈ 990 µM)
- MIC [10]: > 4 mg/L
- MIC [11]: 0.5 mg/L (≈ 1.39 µM)
- logD [6]: 1.9
- MIC [12]: > 4 mg/L
- MIC [13]: 1 mg/L (≈ 2.78 µM)
- Stability [8]: 71%

SMILES: Cc1c(-c2ccccc2)c(N2CC[C@H](N(C)C)C2)n2nc(C(C)(C)C)cc2c1C#N
- MIC [9]: 4 mg/L (≈ 9.96 µM)
- solubility [2]: < 0.002 mg/mL
- MIC [10]: 1 mg/L (≈ 2.49 µM)
- MIC [11]: 1 mg/L (≈ 2.49 µM)
- logD [6]: 4.8
- MIC [12]: 4 mg/L (≈ 9.96 µM)
- MIC [13]: 1 mg/L (≈ 2.49 µM)
- Stability [8]: 12%

SMILES: OC(Cn1cncn1)(Cn1cncn1)c1ccc(F)cc1F [FLUCONAZOLE]
- MIC [1]: 4 mg/L (≈ 13.1 µM)
- solubility [2]: > 2 mg/mL
- MIC [3]: 2 mg/L (≈ 6.53 µM)
- MIC [4]: 0.25 mg/L (≈ 0.816 µM)
- MIC [5]: 0.25 mg/L (≈ 0.816 µM)
- MIC [7]: 16 mg/L (≈ 52.2 µM)
- Stability [8]: 96%
